Test results as given in ChEMBL document CHEMBL1157570, “Development of potent and selective inhibitors of ecto-5'-nucleotidase based on an anthraquinone scaffold” (J Med Chem, 2010).
pIC50, pKi: −log10 of the molar value. Activity calls are given as the source filed them. The calls are words filed in the database; no cut-off is given here.

Assays:
5'-nucleotidase = target: T1, 5'-nucleotidase (Rattus norvegicus, UniProt P21588); test: Inhibition of rat ecto-5'-nucleotidase expressed in Sf9 cells by capillary electrophoresis method
T1 sequence (P21588 whole entry): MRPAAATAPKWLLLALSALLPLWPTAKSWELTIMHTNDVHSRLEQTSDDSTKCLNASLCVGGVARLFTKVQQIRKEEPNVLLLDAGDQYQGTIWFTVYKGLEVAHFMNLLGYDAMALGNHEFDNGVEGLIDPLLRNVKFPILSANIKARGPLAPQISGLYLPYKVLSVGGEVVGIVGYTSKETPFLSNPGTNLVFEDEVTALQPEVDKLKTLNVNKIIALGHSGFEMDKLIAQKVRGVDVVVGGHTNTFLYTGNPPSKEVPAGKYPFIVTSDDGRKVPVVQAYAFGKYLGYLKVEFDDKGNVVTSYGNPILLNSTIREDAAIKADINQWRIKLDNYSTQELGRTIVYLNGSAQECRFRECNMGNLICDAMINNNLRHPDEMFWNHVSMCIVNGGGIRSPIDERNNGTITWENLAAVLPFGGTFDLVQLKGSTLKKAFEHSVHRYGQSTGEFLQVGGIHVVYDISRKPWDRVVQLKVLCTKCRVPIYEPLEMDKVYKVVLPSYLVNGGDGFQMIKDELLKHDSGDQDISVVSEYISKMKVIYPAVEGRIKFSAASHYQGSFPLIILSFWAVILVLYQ
Outline: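 Rat eN, GST-fused, made in Sf9 cells and purified on GSH-agarose. 500 μM AMP in Hepes pH 7.4 with Mg2+/Ca2+, 37 °C for 15 min. Adenosine measured by capillary electrophoresis at 260 nm. Inhibitor at 6-8 concentrations spanning about 3 log units. […] Three experiments, each in duplicate.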

[1] = target: T2, 5'-nucleotidase (Rattus norvegicus) (UniProt P21588); test: Inhibition of rat ecto-5'-nucleotidase expressed in Sf9 cells by competitive Michaelis-Menten plot
T2 sequence (whole entry): T1 sequence (P21588 whole entry)
Outline: (§1)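 Purified recombinant rat eN from Sf9 cells. Reaction rates measured across a range of AMP concentrations, with inhibitor absent or at 0.2, 1 or 5 μM. Adenosine formed was quantified by capillary electrophoresis at 260 nm. Km and Vmax were compared on Michaelis-Menten and Lineweaver-Burk plots to assign the inhibition mode.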

[2] = target: T2, 5'-nucleotidase (Rattus norvegicus); test: Inhibition of rat ecto-5'-nucleotidase expressed in Sf9 cells by competitive Lineweaver-Burke plot; outline: as §1
[3] = target: T3, Ectonucleoside triphosphate diphosphohydrolase 1 (Rattus norvegicus, UniProt P97687); test: Inhibition of rat NTPdase1 by capillary electrophoresis method
T3 sequence (P97687 whole entry): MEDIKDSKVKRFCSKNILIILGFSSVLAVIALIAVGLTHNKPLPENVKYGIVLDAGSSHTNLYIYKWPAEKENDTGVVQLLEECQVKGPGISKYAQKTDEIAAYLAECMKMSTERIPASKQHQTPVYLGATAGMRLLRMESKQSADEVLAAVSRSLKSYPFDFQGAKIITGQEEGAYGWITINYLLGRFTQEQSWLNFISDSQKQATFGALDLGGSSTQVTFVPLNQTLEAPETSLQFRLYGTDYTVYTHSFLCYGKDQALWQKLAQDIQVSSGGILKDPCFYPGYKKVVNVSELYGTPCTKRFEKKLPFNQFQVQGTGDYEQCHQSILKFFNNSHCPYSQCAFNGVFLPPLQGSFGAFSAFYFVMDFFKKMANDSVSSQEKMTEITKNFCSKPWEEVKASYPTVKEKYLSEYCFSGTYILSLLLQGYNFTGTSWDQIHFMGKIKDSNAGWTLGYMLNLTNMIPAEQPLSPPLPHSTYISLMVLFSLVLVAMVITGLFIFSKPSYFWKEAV

[4] = target: T4, Ectonucleoside triphosphate diphosphohydrolase 2 (Rattus norvegicus, UniProt O35795); test: Inhibition of rat NTPdase2 by capillary electrophoresis method
T4 sequence (O35795 whole entry): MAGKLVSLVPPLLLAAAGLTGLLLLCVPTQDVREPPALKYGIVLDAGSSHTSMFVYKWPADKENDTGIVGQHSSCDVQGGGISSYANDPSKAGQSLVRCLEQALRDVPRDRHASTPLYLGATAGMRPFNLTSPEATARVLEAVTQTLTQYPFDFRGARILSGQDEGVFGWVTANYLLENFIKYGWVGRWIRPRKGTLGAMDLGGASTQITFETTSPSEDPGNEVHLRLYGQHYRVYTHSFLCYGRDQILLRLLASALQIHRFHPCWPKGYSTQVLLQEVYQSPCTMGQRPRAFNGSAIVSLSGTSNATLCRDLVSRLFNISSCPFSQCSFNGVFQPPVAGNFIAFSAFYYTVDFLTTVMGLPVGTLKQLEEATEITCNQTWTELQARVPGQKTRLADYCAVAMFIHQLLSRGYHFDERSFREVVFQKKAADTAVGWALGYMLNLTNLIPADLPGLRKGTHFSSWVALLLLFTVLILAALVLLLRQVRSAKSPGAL

[5] = target: T5, Nucleoside triphosphate diphosphohydrolase 3 (Rattus norvegicus, UniProt A6I415); test: Inhibition of rat NTPdase3 by capillary electrophoresis method
T5 sequence (A6I415 whole entry): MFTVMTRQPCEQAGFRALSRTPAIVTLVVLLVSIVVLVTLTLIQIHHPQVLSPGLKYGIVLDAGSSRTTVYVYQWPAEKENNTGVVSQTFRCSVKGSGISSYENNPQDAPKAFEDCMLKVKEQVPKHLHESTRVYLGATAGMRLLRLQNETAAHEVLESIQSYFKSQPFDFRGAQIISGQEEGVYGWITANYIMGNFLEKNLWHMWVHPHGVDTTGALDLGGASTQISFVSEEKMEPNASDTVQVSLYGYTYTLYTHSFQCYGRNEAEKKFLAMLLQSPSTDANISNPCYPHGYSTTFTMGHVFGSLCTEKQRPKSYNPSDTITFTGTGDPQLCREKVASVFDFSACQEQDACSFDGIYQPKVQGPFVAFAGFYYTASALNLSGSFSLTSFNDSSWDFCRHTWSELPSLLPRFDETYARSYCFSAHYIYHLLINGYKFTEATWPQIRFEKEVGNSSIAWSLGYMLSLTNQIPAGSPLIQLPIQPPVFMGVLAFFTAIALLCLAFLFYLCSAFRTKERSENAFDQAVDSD

P2Y purinoceptor 6 = P2Y purinoceptor 6 (Rattus norvegicus, UniProt Q63371); test: Antagonist activity at rat P2Y6 receptor expressed in astrocytoma cells assessed as inhibition of intracellular calcium mobilization; format: functional, cell-based
Sequence of P2Y purinoceptor 6 (Q63371 whole entry): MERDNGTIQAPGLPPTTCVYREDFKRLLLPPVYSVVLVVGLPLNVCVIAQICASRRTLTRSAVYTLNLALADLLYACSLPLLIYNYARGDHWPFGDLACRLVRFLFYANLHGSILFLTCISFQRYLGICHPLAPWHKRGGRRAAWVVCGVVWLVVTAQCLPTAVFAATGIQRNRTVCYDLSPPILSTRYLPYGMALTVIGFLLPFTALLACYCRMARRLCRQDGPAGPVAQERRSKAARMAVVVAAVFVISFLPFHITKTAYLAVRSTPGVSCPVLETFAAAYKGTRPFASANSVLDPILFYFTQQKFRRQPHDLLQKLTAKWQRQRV
Outline: (§2)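 Astrocytoma cells stably expressing the receptor, loaded with Fura-2 AM. Cells preincubated with test agent for at least 20 min, then challenged with 1 μM UTP (P2Y2), 3 μM UTP (P2Y4) or 3 μM UDP (P2Y6). Ca2+ fluorescence read at ex 320/em 520 nm. Full curves (7-8 concentrations over 3 log units) run when inhibition exceeded 40% at 10 μM. Three experiments, each in triplicate.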

[6] = target: T6, Ectonucleoside triphosphate diphosphohydrolase 1 (Homo sapiens, UniProt P49961); test: Inhibition of human NTPdase1 by capillary electrophoresis method
T6 sequence (P49961 whole entry): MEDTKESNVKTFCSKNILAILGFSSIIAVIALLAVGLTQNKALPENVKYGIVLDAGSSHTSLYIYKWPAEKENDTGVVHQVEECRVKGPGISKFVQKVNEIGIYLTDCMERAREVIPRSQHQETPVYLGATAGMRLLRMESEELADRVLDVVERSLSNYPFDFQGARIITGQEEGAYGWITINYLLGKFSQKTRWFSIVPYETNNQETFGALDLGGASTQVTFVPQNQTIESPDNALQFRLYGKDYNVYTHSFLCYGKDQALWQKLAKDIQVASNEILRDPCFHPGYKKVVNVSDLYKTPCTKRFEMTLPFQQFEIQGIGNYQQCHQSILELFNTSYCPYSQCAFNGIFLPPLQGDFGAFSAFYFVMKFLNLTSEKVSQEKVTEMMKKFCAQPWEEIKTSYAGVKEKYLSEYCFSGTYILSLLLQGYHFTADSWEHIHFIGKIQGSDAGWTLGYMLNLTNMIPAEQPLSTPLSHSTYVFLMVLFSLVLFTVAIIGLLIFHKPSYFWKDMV
Outline: (§3)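 Membrane preparations containing human NTPDase1, 2 or 3. Inhibitor added in water or 1% DMSO. Incubated 10 min at 37 °C, stopped at 99 °C for 5 min. Diluted with 20 μM UMP as internal standard, then analysed by capillary electrophoresis. Triplicates in two experiments.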

[7] = target: T7, Ectonucleoside triphosphate diphosphohydrolase 2 (Homo sapiens, UniProt Q9Y5L3); test: Inhibition of human NTPdase2 by capillary electrophoresis method; outline: as §3
T7 sequence (Q9Y5L3 whole entry): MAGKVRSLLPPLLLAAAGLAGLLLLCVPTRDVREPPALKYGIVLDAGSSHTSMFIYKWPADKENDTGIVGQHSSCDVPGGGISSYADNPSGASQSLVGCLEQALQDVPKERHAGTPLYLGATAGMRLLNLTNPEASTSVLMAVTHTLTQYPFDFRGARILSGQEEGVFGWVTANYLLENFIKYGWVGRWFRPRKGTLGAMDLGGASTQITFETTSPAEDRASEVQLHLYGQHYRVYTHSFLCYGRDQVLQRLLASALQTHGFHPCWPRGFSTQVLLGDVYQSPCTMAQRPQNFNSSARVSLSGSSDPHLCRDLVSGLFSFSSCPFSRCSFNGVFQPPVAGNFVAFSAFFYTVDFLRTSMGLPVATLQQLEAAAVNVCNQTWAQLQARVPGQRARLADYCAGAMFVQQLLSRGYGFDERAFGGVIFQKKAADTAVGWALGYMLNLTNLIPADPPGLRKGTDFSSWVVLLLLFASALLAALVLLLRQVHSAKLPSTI

[8] = target: T8, Ectonucleoside triphosphate diphosphohydrolase 3 (Homo sapiens, UniProt O75355); test: Inhibition of human NTPdase3 by capillary electrophoresis method; outline: as §3
T8 sequence (O75355 whole entry): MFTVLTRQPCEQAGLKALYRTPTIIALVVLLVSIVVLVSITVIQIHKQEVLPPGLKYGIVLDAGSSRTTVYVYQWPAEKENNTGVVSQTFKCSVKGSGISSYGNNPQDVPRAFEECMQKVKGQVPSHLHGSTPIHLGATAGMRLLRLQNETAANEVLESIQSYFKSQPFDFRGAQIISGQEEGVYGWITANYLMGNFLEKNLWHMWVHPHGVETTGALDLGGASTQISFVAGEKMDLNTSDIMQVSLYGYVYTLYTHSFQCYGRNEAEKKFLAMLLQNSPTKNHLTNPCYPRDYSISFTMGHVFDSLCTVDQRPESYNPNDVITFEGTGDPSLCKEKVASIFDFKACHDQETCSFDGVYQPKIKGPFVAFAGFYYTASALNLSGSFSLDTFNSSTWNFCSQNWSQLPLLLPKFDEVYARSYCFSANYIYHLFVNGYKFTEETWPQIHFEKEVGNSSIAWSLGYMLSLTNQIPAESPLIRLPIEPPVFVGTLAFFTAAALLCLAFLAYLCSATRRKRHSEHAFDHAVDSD

P2Y purinoceptor 2 = P2Y purinoceptor 2 (Homo sapiens, UniProt P41231); test: Antagonist activity at human P2Y2 receptor expressed in astrocytoma cells assessed as inhibition of intracellular calcium mobilization; format: functional, cell-based; outline: as §2
Sequence of P2Y purinoceptor 2 (P41231 whole entry): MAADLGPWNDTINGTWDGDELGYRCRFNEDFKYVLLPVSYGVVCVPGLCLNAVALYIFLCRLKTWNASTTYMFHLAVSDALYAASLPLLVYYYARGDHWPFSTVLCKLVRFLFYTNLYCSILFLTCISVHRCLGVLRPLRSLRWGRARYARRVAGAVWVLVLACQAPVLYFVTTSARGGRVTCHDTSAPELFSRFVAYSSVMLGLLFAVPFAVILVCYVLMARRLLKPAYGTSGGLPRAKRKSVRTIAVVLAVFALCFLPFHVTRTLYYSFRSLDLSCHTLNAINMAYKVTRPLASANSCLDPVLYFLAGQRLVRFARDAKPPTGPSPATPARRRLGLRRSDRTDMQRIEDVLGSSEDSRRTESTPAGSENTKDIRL

P2Y purinoceptor 4 = P2Y purinoceptor 4 (Homo sapiens, UniProt P51582); test: Antagonist activity at human P2Y4 receptor expressed in astrocytoma cells assessed as inhibition of intracellular calcium mobilization; format: functional, cell-based; outline: as §2
Sequence of P2Y purinoceptor 4 (P51582 whole entry): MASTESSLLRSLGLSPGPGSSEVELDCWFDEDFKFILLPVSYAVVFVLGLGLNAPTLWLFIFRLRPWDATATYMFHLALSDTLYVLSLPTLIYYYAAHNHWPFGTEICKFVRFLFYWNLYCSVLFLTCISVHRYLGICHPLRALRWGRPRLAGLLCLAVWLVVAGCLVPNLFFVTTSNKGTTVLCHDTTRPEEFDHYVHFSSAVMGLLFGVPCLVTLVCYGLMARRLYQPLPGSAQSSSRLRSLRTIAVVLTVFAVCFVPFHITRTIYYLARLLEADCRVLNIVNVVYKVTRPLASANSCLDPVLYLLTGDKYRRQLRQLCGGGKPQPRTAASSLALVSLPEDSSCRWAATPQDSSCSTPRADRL

[9] = Selectivity ratio of Ki for rat ecto-5'-nucleotidase to Ki for human NTPdase1

| pKi (5'-nucleotidase) | inhibition [1] | inhibition [2] | pKi [3] | pKi [4] | pKi [5] | pIC50 (P2Y purinoceptor 6) | pKi [6] | pKi [7] | pKi [8] | pIC50 (P2Y purinoceptor 2) | pIC50 (P2Y purinoceptor 4) | Ratio Ki [9] | SMILES |
| --- | --- | --- | --- | --- | --- | --- | --- | --- | --- | --- | --- | --- | --- |
| 6.28 | Active | Active | < 3.82 | < 3.40 | 5.82 | 4.52 | – | – | – | – | – | – | Nc1c(S(=O)(=O)O)cc(Nc2cccc3ccccc23)c2c1C(=O)c1ccccc1C2=O |
| 6.59 | – | – | – | – | – | 5.00 | < 4.40 | < 3.70 | < 4.22 | 4.52 | < 5.00 | > 150 | Nc1c(S(=O)(=O)O)cc(Nc2ccc(F)cc2C(=O)O)c2c1C(=O)c1ccccc1C2=O |
| 4.82 | – | – | 4.31 | 4.45 | 4.84 | < 5.00 | – | – | – | 4.96 | 4.59 | – | Nc1c(S(=O)(=O)O)cc(Nc2ccccc2)c2c1C(=O)c1ccccc1C2=O [ACID BLUE 25] |
| 6.82 | – | – | – | – | – | < 5.00 | 5.59 | < 3.70 | < 4.22 | 5.00 | < 5.00 | 17 | Nc1c(S(=O)(=O)O)cc(Nc2ccc3cc4ccccc4cc3c2)c2c1C(=O)c1ccccc1C2=O |
